In ChEMBL document CHEMBL5335796, “Novel Psilocin Prodrugs with Altered Pharmacological Properties as Candidate Therapies for Treatment-Resistant Anxiety Disorders” (J Med Chem, 2024):
Calls of active or inactive are those of the source. The rule behind the calls is not given here.

What was measured:
[1] = Drug metabolism in human intestine microsomes assessed as psilocin formation at 2.5 uM after 120 mins by LC-MS analysis; format: ADME, Microsome; settings: 2 h
Method in brief: (§1)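 2.5 μM compound in 50 mM potassium phosphate pH 7.4 with 3 mM MgCl2, 1 mM EDTA and an NADPH regenerating system. Incubated at 37 °C with human liver or intestinal S9 or microsomes (400 μg/mL protein) or 10% human AB serum. Acetonitrile quench, then LC-MS; psilocin concentration read at 120 min.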

[2] = Metabolic stability in human liver S9 fraction assessed as half life at 2.5 uM measured upto 120 mins in presence of NADPH by LC-MS analysis; format: ADME, subcellular; settings: s9, 2 h, 2.5 µM
Method in brief: (§2)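 2.5 μM compound at 37 °C in 50 mM potassium phosphate pH 7.4 with 3 mM MgCl2, 1 mM EDTA and an NADPH regenerating system. […] Sampled at 0–120 min in 20-min steps, acetonitrile quench, LC-MS of parent. T1/2 from one-phase exponential decay fit.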

[3] = Drug metabolism in human liver microsomes assessed as psilocin formation at 2.5 uM after 120 mins by LC-MS analysis; format: ADME, Microsome; settings: 2 h; method in brief: as §1
[4] = Drug metabolism in human intestine S9 fraction assessed as psilocin formation at 2.5 uM after 120 mins by LC-MS analysis; format: ADME, subcellular; settings: s9, 2 h; method in brief: as §1
[5] = Drug metabolism in human liver S9 fraction assessed as psilocin formation at 2.5 uM after 120 mins by LC-MS analysis; format: ADME, subcellular; settings: s9, 2 h; method in brief: as §1
[6] = Metabolic stability in human liver microsomes assessed as half life at 2.5 uM measured upto 120 mins in presence of NADPH by LC-MS analysis; format: ADME, Microsome; settings: microsomes, 2 h, 2.5 µM; method in brief: as §2
[7] = Metabolic stability in human serum assessed as half life at 2.5 uM measured upto 120 mins in presence of NADPH by LC-MS analysis; format: ADME, cell-free; settings: 2 h; method in brief: as §2
[8] = Drug metabolism in human serum assessed as psilocin formation at 2.5 uM after 120 mins by LC-MS analysis; format: ADME, cell-free; settings: 2 h; method in brief: as §1
[9] = Metabolic stability in human intestine microsomes assessed as half life at 2.5 uM measured upto 120 mins in presence of NADPH by LC-MS analysis; format: ADME, Microsome; settings: 2 h; method in brief: as §2
[10] = Metabolic stability in human intestine S9 fraction assessed as half life at 2.5 uM measured upto 120 mins in presence of NADPH by LC-MS analysis; format: ADME, subcellular; settings: s9, 2 h; method in brief: as §2
[11] = Drug metabolism in C57BL/6 mouse assessed as psilocin formation at 10 mg/kg, po measured after 8 hrs by LC-MS analysis; format: ADME, organism-based; settings: in vivo
[12] = Drug metabolism in po dosed C57BL/6 mouse assessed as psilocin formation measured upto 24 hrs by LC-MS analysis; format: ADME, organism-based; settings: in vivo, dose 1-10 mg/kg
[13] = test system: Mus musculus; assay: Psychedelic activity in mouse assessed as head-twitch response at 1 mg/kg, po measured after 15 to 30 mins; format: functional, organism-based; settings: time 15-30 min
Method in brief: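 C57BL/6 mice, singly housed for 2 days, with 30-min predose chamber acclimation. Single oral 1 mg/kg dose from 100 mM DMSO stock diluted in 0.9% saline; vehicle 1% DMSO in saline. Video-recorded after dosing; head twitches scored blind per 15-min interval (reference time course) or for the 15–30 min window. n = 2–4; one-way ANOVA.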

Structure (SMILES) | Drug metabolism [1] [µM] | t1/2 [2] [min] | Drug metabolism [3] [µM] | Drug metabolism [4] [µM] | Drug metabolism [5] [µM] | t1/2 [6] [min] | t1/2 [7] [min] | Drug metabolism [8] [µM] | t1/2 [9] [min] | t1/2 [10] [min] | Drug metabolism [11] | Drug metabolism [12] | Activity [13]
COC(=O)c1cccc(C(=O)Oc2cccc3[nH]cc(CCN(C)C)c23)c1 | 0.241 | 33 | 0.919 | 0.166 | 0.451 | 22 | 33 | 3.148 |  |  |  |  | 
COCCOCCOCC(=O)Oc1cccc2[nH]cc(CCN(C)C)c12 | 0 | 16 | 0.494 | 0 | 0 | 5 | 0.8 | 0 | 60 | 72 |  |  | 
CC(C)OC(=O)OCOc1cccc2c1c(CCN(C)C)cn2COC(=O)OC(C)C | 0 | 293 | 0.056 | 0 | 0.186 | 104 | 3 | 0 | 894 | 266 | Metabolite_Notdetected | Dose-Dependent Effect | 
CN(C)CCc1c[nH]c2cccc(O[Si](C)(C)C(C)(C)C)c12 | 0 | 191 | 0.012 | 0 | 0 | 347 |  | 0 |  |  | Metabolite_Notdetected | Dose-Dependent Effect | Active
CC(C)[Si](Oc1cccc2[nH]cc(CCN(C)C)c12)(C(C)C)C(C)C | 0 | 96 | 0 | 0 | 0 | 104 |  | 0.142 | 27 | 57 | Metabolite_Notdetected | Dose-Dependent Effect | 
CN(C)CCc1c[nH]c2cccc(OC(=O)OCC(Cl)(Cl)Cl)c12 | 0 |  | 0.057 | 0 | 0.133 | 277 | 182 | 0 | 150 | 221 |  |  | 
CN(C)CCc1c[nH]c2cccc(OC(=O)c3cccc4c3OCCO4)c12 | 0 | 529 | 0.329 | 0 | 0.145 | 390 |  | 0 | 113 |  | Metabolite_Notdetected | Dose-Dependent Effect | inactive
CN(C)CCc1c[nH]c2cccc(O[Si](c3ccccc3)(c3ccccc3)C(C)(C)C)c12 | 0 | 391 | 0 | 0 | 0 | 229 |  | 0 |  |  |  |  | 
CCC(=O)OCOc1cccc2c1c(CCN(C)C)cn2C(=O)CC | 0 | 16 | 0.001 | 0 | 0 | 13 | 0.8 | 0 | 22 | 52 |  |  | 
CCOC(=O)[C@@H](C)NP(=O)(Oc1ccccc1)Oc1cccc2c1c(CCN(C)C)cn2[Si](C(C)C)(C(C)C)C(C)C (stereo not given in full) | 0 | 26 | 0.324 | 0.47 | 0.153 | 22 | 145 | 0 | 29 | 39 |  |  | 
CN(C)CCc1c[nH]c2cccc(OC(=O)c3ccc(Br)cc3)c12 | 0.018 | 39 | 1.31 | 0 | 0.689 | 87 | 19 | 2.01 | 71 | 69 | Metabolite_Notdetected | Dose-Dependent Effect | 
CN(C)CCc1c[nH]c2cccc(OP3(=O)OCC(C)(C)CO3)c12 | 0 |  | 0 | 0 | 0.011 |  |  | 0 |  |  |  |  | 
CN(C)CCc1c[nH]c2cccc(OP(=O)(Oc3ccccc3)Oc3ccccc3)c12 | 0.076 | 96 | 0 | 0 | 0.073 | 43 |  | 0.069 | 28 | 52 | Metabolite_Notdetected | Dose-Dependent Effect | 
CN(C)CCc1cn(C(=O)OCc2ccccc2)c2cccc(OC(=O)OCc3ccccc3)c12 | 0 | 22 | 0 | 0 | 0 | 52 | 0.8 | 0 | 13 | 16 | Metabolite_Notdetected | Dose-Dependent Effect | 
CN(C)CCc1c[nH]c2cccc(OC(=O)c3cccc(C(=O)Oc4cccc5[nH]cc(CCN(C)C)c45)c3)c12 | 0 |  | 0 | 0 | 0 | 241 | 101 | 0 | 621 | 445 |  |  | 
CC(C)[Si](C(C)C)(C(C)C)n1cc(CCN(C)C)c2c(OC(=O)OCC3CC3)cccc21 | 0.096 | 49 | 0.186 | 0.018 | 0.072 | 31 | 26 | 0 | 24 | 24 |  |  | 
CC(C)[Si](C(C)C)(C(C)C)n1cc(CCN(C)C)c2c(OC(=O)Sc3ccccc3)cccc21 | 0 | 7 | 0.206 | 0 | 0.133 | 9 | 32 | 0 | 13 | 24 |  |  | 
CC(C)[Si](C(C)C)(C(C)C)n1cc(CCN(C)C)c2c(OCc3ccc(F)cc3)cccc21 | 0 | 60 | 0 | 0 | 0 | 27 |  | 0 | 50 | 64 |  |  | 
CC(C)[Si](C(C)C)(C(C)C)n1cc(CCN(C)C)c2c(OC(=O)c3ccc(Br)cc3)cccc21 | 0.887 | 15 | 1.659 | 0.195 | 0.656 | 25 |  | 0 | 11 | 16 |  |  | 
CCC(=O)Oc1cccc2c1c(CCN(C)C)cn2[Si](C(C)C)(C(C)C)C(C)C | 0.053 | 3 | 0.244 | 0 | 0.204 | 2 | 49 | 0 | 2 | 2 |  |  | 
